Results published in ChEMBL document CHEMBL1153556, “Antiplasmodial activity of [(aryl)arylsulfanylmethyl]Pyridine” (Antimicrob Agents Chemother, 2008).
Activity calls are given as the source filed them. The calls are words filed in the database; no cut-off is given here.

How the values were obtained:
Plasmodium falciparum [1] = test: Antiplasmodial activity after 48 hrs against chloroquine-sensitive Plasmodium falciparum NF54 by [3H]hypoxanthine uptake; assay type: functional, organism-based
How it was run: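 Ring-stage cultures were synchronized with 5% d-sorbitol. At 0.5 to 1% parasitemia they were grown in multiwell plates (200 μl/well) across a range of concentrations, with chloroquine as positive control. After 48 h, [3H]hypoxanthine (0.7 μCi/well) was added and culture continued 48 h. Parasites were washed in PBS, dissolved in 3 N NaOH (37°C, 6 h) and counted by β-counter. IC50 reported as mean ± SEM.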

[2] = target: T1, Histidine-rich protein PFHRP-II (Plasmodium falciparum, UniProt P05227); test: Inhibition of hemozoin formation after 48 hrs in chloroquine-sensitive Plasmodium falciparum NF54; assay type: functional
T1 sequence (P05227 whole entry): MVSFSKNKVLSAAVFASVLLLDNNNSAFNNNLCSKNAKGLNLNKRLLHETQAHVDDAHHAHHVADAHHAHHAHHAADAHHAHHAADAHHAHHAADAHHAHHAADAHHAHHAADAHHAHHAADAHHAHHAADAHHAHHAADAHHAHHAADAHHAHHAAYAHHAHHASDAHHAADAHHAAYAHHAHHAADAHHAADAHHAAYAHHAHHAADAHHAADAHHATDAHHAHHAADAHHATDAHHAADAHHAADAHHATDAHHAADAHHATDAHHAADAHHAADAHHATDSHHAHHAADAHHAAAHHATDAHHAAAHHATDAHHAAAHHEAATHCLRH
How it was run: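 P. falciparum NF54 culture (5% parasitemia) was ring-synchronized with 5% d-sorbitol, then exposed to graded drug concentrations for 48 h. Parasites were freed with saponin, sonicated and washed with 2% SDS. The pellet was digested overnight at 37°C with proteinase K (2 μg/ml) in Tris/SDS/CaCl2 and treated with 6 M urea for 3 h. After further SDS washes, hemozoin was dissolved in 20 mM NaOH/2% SDS and read at 400 nm.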

Heme = test: Binding affinity to heme by optical difference spectroscopy
How it was run: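 Heme in 100 mM acetate buffer pH 5.2 at 25 ± 1°C, 1-cm quartz cell, was titrated with successive additions of compound (5 to 40 μM). Soret and difference spectra were recorded after each addition. KD came from a double-reciprocal plot of 1/ΔA362 against 1/[ligand]; mean ± SEM.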

Plasmodium yoelii [3] = test: Inhibition of hemozoin formation after 48 hrs in multi drug-resistant Plasmodium yoelii
Plasmodium yoelii [4] = test: Antiplasmodial activity as decreased mitochondrial transmembrane potential after 1 hrs against multi drug-resistant Plasmodium yoelii trophozoite infected Swiss mice (Mus musculus) erythrocytes at 10 uM by JC1 uptake; assay type: functional, organism-based
Plasmodium yoelii [5] = test: Antiplasmodial activity as reduced parasitaemia at day 4 against multi drug-resistant Plasmodium yoelii infected BALB/c mice (Mus musculus) at 10 mg/kg intraperitoneal dose 6 hrs post infection and daily for 3 days by Giemsa stain; assay type: functional; parameters: scale not given: the % may be the effect or the level left
How it was run: (§1)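 BALB/c mice (22 ± 2 g), five per group, infected intraperitoneally on day 0 with 10^5 parasitized RBC of P. yoelii resistant to chloroquine, mefloquine and halofantrine. Dosing was intraperitoneal in groundnut oil (0.2 ml), starting 6 h after inoculation and given once daily on days 0–3. Parasitemia was read on Giemsa thin smears on day 4. Group means gave % suppression [(C−T)/C]×100 against vehicle controls; α-β-arteether served as the positive control.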

MCF7 [6] = test: Cytotoxicity against human MCF7 cells assessed as cell viability at 10 to 1000 uM after 24 hrs by MTT assay; assay type: cell-based; settings: mcf7, 24 h
Plasmodium yoelii [7] = test: Antiplasmodial activity as reduced parasitaemia at day 4 against multi drug-resistant Plasmodium yoelii infected BALB/c mice (Mus musculus) at 50 mg/kg intraperitoneal dose 6 hrs post infection and daily for 3 days by Giemsa stain; assay type: functional; parameters: scale not given: the % may be the effect or the level left; how it was run: as §1
Plasmodium falciparum [8] = test: Induction of oxidative stress as lipid peroxide formation after 48 hrs in chloroquine-sensitive Plasmodium falciparum NF54; assay type: functional, organism-based
How it was run: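 Ring-synchronized culture (4% parasitemia) was treated 48 h, and parasites were isolated and lysed in PBS. Lysate was heated with TCA–thiobarbituric acid in 1 N HCl at 100°C for 15 min, cooled and centrifuged. A535 of the supernatant was read against a tetraethoxypropane standard, expressed as nmol/mg lysate protein.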

Plasmodium falciparum [9] = test: Induction of oxidative stress as increased H2O2 formation after 48 hrs in chloroquine-sensitive Plasmodium falciparum NF54 by spectrofluorimetry; assay type: functional, organism-based
How it was run: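 Parasites at 4% parasitemia were treated 48 h, then loaded 30 min with 10 μM 2′,7′-dichlorofluorescein diacetate. They were isolated and lysed by mild sonication at 4°C. Dichlorofluorescein fluorescence was read at ex 502/em 523 nm and expressed as intensity/mg lysate protein.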

Plasmodium falciparum [10] = test: Induction of oxidative stress as increased hydroxyl radical formation after 48 hrs in chloroquine-sensitive Plasmodium falciparum NF54 by fast blue BB assay; assay type: functional, organism-based
How it was run: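 Ring/early-trophozoite culture (2% parasitemia) was grown 48 h with compound plus 20 μl of 25% DMSO as ·OH trap, re-dosed at each daily medium change; a parasite-only control had neither. Isolated parasites were lysed in water, and methanesulfinic acid from the DMSO–·OH reaction was extracted for quantitation.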

[11] = target: T2, Histidine-rich protein PFHRP-II (Plasmodium falciparum) (UniProt P05227); test: Inhibition of hemozoin formation after 48 hrs against chloroquine-sensitive Plasmodium falciparum NF54 at 10 to 100 uM by spectrophotometry; assay type: functional
T2 sequence (whole entry): T1 sequence (P05227 whole entry)
How it was run: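 Ring-synchronized culture (5% parasitemia, sorbitol) was treated 48 h across a concentration range. Parasites were saponin-isolated and sonicated, and the pellet washed in 2% SDS. It was digested with proteinase K (2 μg/ml, 37°C overnight), treated with 6 M urea for 3 h, and washed in SDS. Hemozoin was dissolved in 20 mM NaOH/2% SDS and read at 400 nm.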

MCF7 [12] = test: Cytotoxicity against human MCF7 cells assessed as cell viability after 24 hrs by MTT assay; assay type: cell-based; settings: MCF7, 24 h
Plasmodium falciparum [13] = test: Induction of oxidative stress as decreased glutathione after 48 hrs in chloroquine-sensitive Plasmodium falciparum NF54 by TCA assay; assay type: functional, organism-based
How it was run: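 Parasites at 4% parasitemia were treated 48 h, then isolated and sonicated in 20 mM ice-cold EDTA. The lysate was deproteinized with equal-volume 10% TCA, and the supernatant mixed with 0.8 M Tris-HCl pH 9 containing 20 mM DTNB. A412 was read against a GSH standard and expressed as % of control.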

Plasmodium falciparum [14] = test: Antiplasmodial activity as increased heme accumulation after 48 hrs against chloroquine-sensitive Plasmodium falciparum NF54 at 10-100 uM by spectrophotometry; assay type: functional, organism-based
How it was run: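 Cultures were exposed to a range of concentrations for 48 h, then pelleted and washed in PBS. Each pellet was solubilized in 1 ml concentrated formic acid. Heme was read at 398 nm (ε = 1.56 × 10^5 M−1 cm−1) and expressed as nmol/mg cell protein.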

Plasmodium yoelii [15] = test: Antiplasmodial activity as reduced parasitaemia at day 4 against multi drug-resistant Plasmodium yoelii infected BALB/c mice (Mus musculus) at 25 mg/kg intraperitoneal dose 6 hrs post infection and daily for 3 days by Giemsa stain; assay type: functional; parameters: scale not given: the % may be the effect or the level left; how it was run: as §1
[16] = Selectivity index ratio of IC50 for human MCF7 cells to IC50 for chloroquine-sensitive Plasmodium falciparum NF54; assay type: functional
How it was run: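 Selectivity index = MCF-7 MTT IC50 divided by P. falciparum NF-54 [3H]hypoxanthine-uptake IC50.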

Plasmodium falciparum [17] = test: Antiplasmodial activity after 48 hrs against chloroquine-sensitive Plasmodium falciparum NF54 by [3H]hypoxanthine uptake in presence of mannitol; assay type: functional, organism-based
How it was run: (§2)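 Cultures at 4% parasitemia received test compound at 40 μM for 48 h, plus the ·OH scavenger PBN (40 mM) or mannitol (10 mM). Growth was read as [3H]hypoxanthine incorporation, β-counting, n = 6, mean ± SEM.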

Plasmodium falciparum [18] = test: Antiplasmodial activity as parasite invasion after 24 hrs against chloroquine-sensitive Plasmodium falciparum NF54 infected human B+ erythrocytes at <40 uM 24 hrs preinfection by [3H]hypoxanthine uptake; assay type: functional, organism-based
How it was run: (§3)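 Uninfected human B+ RBC at 5% hematocrit were preincubated 24 h in CRPMI with compound up to 40 μM; DMSO served as control. Cells were washed three times, then inoculated with trophozoite-rich parasitized RBC (4 to 5% parasitemia). After one intraerythrocytic cycle, [3H]hypoxanthine (0.7 μCi/well) was added for 24 h. Cells were filter-harvested and counted (cpm), n = 6.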

Plasmodium falciparum [19] = test: Antiplasmodial activity as parasite growth after 24 hrs against chloroquine-sensitive Plasmodium falciparum NF54 infected human B+ erythrocytes at <40 uM 24 hrs preinfection by [3H]hypoxanthine uptake; assay type: functional, organism-based; how it was run: as §3
Plasmodium falciparum [20] = test: Antiplasmodial activity after 48 hrs against chloroquine-sensitive Plasmodium falciparum NF54 by [3H]hypoxanthine uptake in presence of PBN; assay type: functional, organism-based; how it was run: as §2
Plasmodium yoelii [21] = test: Antiplasmodial activity as reduced parasitaemia at day 4 against multi drug-resistant Plasmodium yoelii infected BALB/c mice (Mus musculus) at 100 mg/kg intraperitoneal dose 6 hrs post infection and daily for 3 days by Giemsa stain; assay type: functional; parameters: scale not given: the % may be the effect or the level left; how it was run: as §1

Row | SMILES | IC50 (Plasmodium falciparum [1]) [µM] | IC50 [2] [µM] | Kd (Heme) [µM] | IC50 (Plasmodium yoelii [3]) [µM] | Activity (MCF7 [6]) | Activity (Plasmodium yoelii [7]) [%] | Activity (Plasmodium falciparum [8]) | Activity (Plasmodium falciparum [9]) | Activity (Plasmodium falciparum [10]) | Activity [11] | IC50 (MCF7 [12]) [µM] | Activity (Plasmodium falciparum [13]) | Activity (Plasmodium yoelii [15]) [%] | other results
1 | COc1ccc(C(Sc2ccc(C)cc2)c2ccccn2)cc1 (stereo not drawn) | 20 | – | – | – | – | – | – | – | – | – | – | – | – | –
2 | COc1ccc(C(Sc2nc3ccccc3s2)c2cccnc2)cc1 (stereo not drawn) | 12 | 35 | 14 | 40 | – | – | – | – | – | – | – | – | – | –
3 | COc1ccc(C(Sc2ccc(Cl)cc2)c2cccnc2)cc1 (stereo not drawn) | 12 | 40 | – | 40 | – | – | – | – | – | – | – | – | – | –
4 | CCCCCC[C@H]1C(=O)O[C@H](C)[C@H](NC(=O)c2cccc(NC=O)c2O)C(=O)O[C@@H](C)[C@@H]1OC(=O)CC(C)C | – | – | – | – | – | – | – | – | – | – | – | – | – | Activity (Plasmodium yoelii [4]): Active
5 | COc1ccc(C(Sc2ccccc2)c2cccnc2)cc1 (stereo not drawn) | 5 | 11 | 20 | 18 | Non-toxic | 60 | Dose-dependent effect | Dose-dependent effect | Dose-dependent effect | Dose-dependent effect | 1000 | Dose-dependent effect | 30 | Activity (Plasmodium yoelii [5]): 20%; %max (Plasmodium falciparum [14]): Active; Ratio IC50 [16]: 200
6 | COc1ccc(C(Sc2ccc(C)cc2)c2cccnc2)cc1 (stereo not drawn) | 20 | 40 | 12 | 20 | – | – | – | – | – | – | – | – | – | –
7 | COc1ccc(C(Sc2ccc3ccccc3c2)c2cccnc2)cc1 (stereo not drawn) | 4 | – | – | – | Non-toxic | 85 | Dose-dependent effect | Dose-dependent effect | Dose-dependent effect | Dose-dependent effect | 650 | Dose-dependent effect | 65 | Activity (Plasmodium yoelii [5]): 40%; Activity (Plasmodium falciparum [17]): inactive; Activity (Plasmodium falciparum [18]): inactive; Activity (Plasmodium yoelii [4]): Active; Activity (Plasmodium falciparum [14]): Active; Activity (Plasmodium falciparum [19]): inactive; Activity (Plasmodium falciparum [20]): inactive
8 | COc1ccc(C(Sc2ccccc2C)c2cccnc2)cc1 (stereo not drawn) | 8 | 16 | 26 | 26 | Non-toxic | 50 | Dose-dependent effect | Dose-dependent effect | Dose-dependent effect | Dose-dependent effect | 1000 | Dose-dependent effect | 30 | Activity (Plasmodium falciparum [14]): Active; Activity (Plasmodium falciparum [19]): inactive; Activity (Plasmodium yoelii [21]): 80%; Ratio IC50 [16]: 125
